Assay [1] deals with Metabotropic glutamate receptor 2 (Homo sapiens, UniProt Q14416). Kind of assay: Activity against mGluR2.
For assay [2], the target named is Excitatory amino acid transporter 1 (Homo sapiens, UniProt P43003). Put plainly: Activity against human EAAT1 transfected in HEK293 cells. It is filed as cell-based. Put shortly: (§1)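 HEK293 lines stably expressing the human transporter were grown on poly-D-lysine plates in DMEM with 10% dialyzed FBS, pen/strep and 1 mg/mL G-418. After 16-24 h, cells were put in Krebs buffer (pH 7.4) containing inhibitor and loaded with FMP dye for 30 min at 37 °C. Plates were read at 30 °C (ex 530/em 560 nm) up to 1 min after adding 30 µM Glu. Runs were in triplicate, ≥3 times. IC50 was converted to Ki by Cheng-Prusoff.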

The target in assay [3] is Excitatory amino acid transporter 2 (Homo sapiens, UniProt P43004). Kind of assay: Activity against human EAAT2 transfected in HEK293 cells. It is filed as cell-based. The method, boiled down:
as §1

Assay [4] concerns the target T1, Excitatory amino acid transporter 3 (Homo sapiens, UniProt P43005).
T1 sequence (P43005 whole entry): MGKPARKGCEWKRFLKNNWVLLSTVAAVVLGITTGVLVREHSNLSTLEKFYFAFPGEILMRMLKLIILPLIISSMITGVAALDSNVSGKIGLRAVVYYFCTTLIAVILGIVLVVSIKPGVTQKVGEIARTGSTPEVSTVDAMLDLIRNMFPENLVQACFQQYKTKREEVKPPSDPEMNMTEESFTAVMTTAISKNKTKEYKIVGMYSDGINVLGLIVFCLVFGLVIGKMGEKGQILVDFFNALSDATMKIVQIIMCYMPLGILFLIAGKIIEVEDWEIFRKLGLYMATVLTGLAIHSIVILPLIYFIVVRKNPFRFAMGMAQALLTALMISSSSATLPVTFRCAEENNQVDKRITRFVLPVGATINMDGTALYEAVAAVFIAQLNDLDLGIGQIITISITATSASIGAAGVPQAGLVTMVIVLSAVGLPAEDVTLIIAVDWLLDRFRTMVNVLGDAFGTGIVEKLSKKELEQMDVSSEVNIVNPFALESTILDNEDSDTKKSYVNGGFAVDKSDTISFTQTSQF
Kind of assay: Activity against human EAAT3 transfected in HEK293 cells. It is filed as cell-based. Put shortly: as §1

Assay [5] deals with Glutamate receptor ionotropic, AMPA (Rattus norvegicus, UniProt P19490+P19491+P19492+P19493). Put plainly: Displacement of [3H]AMPA from AMPA receptor in rat brain. Format: tissue-based. Put shortly: (§2)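 Radioligand binding used rat brain membranes prepared by the Ransom and Stec method. Ligands were 5 nM [³H]AMPA for AMPA sites, 5 nM [³H]KAIN for kainate sites and 2 nM [³H]CGP 39653 for NMDA sites, and the value is reported as IC50.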
A general note: Loss of bound radioactivity is the signal in a displacement assay; it reports binding, not function.

In assay [6] the target is Glutamate receptor ionotropic, kainate. Kind of assay: Displacement of [3H]KAIN from kainate receptor in rat brain. Format: tissue-based. The method, boiled down: as §2
For the next assay, the target named is Glutamate NMDA receptor. Put plainly: Displacement of [3H]CGP-39653 from NMDA preferring iGlu receptor in rat brain. Format: tissue-based.
For assay [7], the target named is Metabotropic glutamate receptor 1 (Homo sapiens, UniProt Q13255). Put plainly: Activity against mGluR1.

The structures appear in SMILES notation.

Sequence of Excitatory amino acid transporter 1 (P43003 whole entry): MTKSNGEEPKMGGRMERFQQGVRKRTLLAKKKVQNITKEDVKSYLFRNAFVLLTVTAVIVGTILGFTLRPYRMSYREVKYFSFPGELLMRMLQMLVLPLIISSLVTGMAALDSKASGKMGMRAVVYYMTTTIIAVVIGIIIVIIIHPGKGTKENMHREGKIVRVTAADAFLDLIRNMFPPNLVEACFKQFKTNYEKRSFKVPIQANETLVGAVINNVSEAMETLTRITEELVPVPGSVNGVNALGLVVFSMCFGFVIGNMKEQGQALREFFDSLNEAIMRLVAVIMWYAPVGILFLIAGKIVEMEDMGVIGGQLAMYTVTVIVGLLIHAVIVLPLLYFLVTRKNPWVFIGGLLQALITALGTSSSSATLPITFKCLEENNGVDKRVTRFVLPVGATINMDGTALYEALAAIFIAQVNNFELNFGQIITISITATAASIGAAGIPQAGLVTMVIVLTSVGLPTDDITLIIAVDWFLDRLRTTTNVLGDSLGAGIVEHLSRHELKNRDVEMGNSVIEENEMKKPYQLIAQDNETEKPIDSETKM
Sequence of Excitatory amino acid transporter 2 (P43004 whole entry): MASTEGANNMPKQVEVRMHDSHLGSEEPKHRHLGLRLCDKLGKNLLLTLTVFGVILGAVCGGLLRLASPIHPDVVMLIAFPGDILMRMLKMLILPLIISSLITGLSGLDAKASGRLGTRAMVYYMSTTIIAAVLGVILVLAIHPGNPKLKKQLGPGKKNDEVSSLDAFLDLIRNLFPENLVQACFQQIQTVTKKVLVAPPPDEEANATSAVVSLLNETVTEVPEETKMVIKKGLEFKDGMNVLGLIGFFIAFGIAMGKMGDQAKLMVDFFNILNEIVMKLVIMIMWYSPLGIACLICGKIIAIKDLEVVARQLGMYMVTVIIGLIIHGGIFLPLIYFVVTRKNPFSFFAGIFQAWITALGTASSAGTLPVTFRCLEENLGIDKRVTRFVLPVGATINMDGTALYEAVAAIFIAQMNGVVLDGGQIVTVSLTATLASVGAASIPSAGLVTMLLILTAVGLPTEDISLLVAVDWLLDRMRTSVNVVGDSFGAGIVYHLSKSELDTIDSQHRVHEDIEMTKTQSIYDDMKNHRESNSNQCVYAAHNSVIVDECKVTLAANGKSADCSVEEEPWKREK
Sequence of Metabotropic glutamate receptor 1 (Q13255 whole entry): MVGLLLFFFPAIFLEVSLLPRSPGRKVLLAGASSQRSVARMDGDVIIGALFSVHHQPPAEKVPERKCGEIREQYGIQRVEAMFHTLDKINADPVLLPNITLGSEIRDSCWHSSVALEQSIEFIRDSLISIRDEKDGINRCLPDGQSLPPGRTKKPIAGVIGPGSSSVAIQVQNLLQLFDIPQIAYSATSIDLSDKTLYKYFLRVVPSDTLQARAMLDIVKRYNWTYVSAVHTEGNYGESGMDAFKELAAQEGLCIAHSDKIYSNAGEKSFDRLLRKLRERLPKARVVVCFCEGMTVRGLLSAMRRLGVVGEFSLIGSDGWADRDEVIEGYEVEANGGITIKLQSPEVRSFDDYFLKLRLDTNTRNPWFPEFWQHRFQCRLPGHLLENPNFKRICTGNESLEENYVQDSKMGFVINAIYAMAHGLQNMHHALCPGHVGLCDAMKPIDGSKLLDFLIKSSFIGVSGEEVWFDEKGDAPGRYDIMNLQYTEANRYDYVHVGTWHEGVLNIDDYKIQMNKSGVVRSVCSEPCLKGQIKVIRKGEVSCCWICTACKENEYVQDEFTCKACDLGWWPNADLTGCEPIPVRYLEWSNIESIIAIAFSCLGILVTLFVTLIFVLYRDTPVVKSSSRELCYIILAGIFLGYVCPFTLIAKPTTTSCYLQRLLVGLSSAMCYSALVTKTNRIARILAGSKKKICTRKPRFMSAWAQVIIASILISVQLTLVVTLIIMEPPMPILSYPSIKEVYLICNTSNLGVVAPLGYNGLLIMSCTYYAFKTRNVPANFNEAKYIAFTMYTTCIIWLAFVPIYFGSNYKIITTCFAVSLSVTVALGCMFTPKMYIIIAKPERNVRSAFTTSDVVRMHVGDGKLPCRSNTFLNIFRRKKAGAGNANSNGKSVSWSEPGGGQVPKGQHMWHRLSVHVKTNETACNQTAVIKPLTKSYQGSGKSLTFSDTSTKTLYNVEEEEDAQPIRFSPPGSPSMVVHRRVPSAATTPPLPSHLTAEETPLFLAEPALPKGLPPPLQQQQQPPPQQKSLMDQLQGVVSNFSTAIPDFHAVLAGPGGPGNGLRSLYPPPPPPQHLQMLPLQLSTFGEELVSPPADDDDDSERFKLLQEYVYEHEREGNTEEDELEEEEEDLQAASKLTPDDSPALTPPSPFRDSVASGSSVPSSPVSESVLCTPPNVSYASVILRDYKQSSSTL
Sequence of Metabotropic glutamate receptor 2 (Q14416 whole entry): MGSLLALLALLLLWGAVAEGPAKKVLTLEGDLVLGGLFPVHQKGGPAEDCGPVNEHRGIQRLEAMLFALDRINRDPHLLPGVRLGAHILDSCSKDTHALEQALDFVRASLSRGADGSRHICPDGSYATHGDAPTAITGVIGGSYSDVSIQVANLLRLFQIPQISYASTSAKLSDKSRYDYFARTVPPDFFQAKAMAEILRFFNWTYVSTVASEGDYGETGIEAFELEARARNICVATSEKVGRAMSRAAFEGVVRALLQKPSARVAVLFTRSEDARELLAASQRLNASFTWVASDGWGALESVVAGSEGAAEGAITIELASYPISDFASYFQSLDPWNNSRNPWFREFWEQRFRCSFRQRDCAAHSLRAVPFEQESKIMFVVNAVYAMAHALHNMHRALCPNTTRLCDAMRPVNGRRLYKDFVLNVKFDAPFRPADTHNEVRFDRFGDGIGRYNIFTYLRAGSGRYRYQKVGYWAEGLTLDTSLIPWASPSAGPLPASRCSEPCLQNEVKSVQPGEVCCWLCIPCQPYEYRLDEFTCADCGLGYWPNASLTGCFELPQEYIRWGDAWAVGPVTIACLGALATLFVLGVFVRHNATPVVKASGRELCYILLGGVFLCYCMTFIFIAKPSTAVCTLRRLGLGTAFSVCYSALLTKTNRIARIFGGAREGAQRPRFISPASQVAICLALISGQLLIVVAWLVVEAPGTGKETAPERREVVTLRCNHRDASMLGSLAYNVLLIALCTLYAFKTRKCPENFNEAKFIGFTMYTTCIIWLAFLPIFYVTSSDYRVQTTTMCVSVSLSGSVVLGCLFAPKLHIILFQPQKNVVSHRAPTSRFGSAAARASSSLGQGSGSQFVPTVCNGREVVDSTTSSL

Take `O=C(O)[C@H]1CC[C@H]2CN[C@H](C(=O)O)[C@H]21`: the results for the half-maximal effective concentration (EC50) in assay [1] and in assay [7] were 1000 µM and more than 1000 µM, respectively. Further, the Ki (commonly the equilibrium dissociation constant of an inhibitor or competing ligand from its target) in assay [2] was found to be 127 µM; in assay [3] it was 52 µM; in assay [4], 46 µM; at Glutamate NMDA receptor it was 2.9 µM. For the same molecule, the results for the IC50 in assay [5] and in assay [6] were more than 100 µM and 14 µM, respectively.

For the molecule `O=C(O)[C@H]1CC2CC1[C@@H](C(=O)O)N2` (stereo partly specified), the Ki in assay [2], in assay [3] and in assay [4] was more than 400 µM throughout.

The values are drawn from ChEMBL document CHEMBL1148598, “Rational design and enantioselective synthesis of (1R,4S,5R,6S)-3-azabicyclo[3.3.0]octane-4,6-dicarboxylic acid - a novel inhibitor at human glutamate transporter subtypes 1, 2, and 3” (J Med Chem, 2006).
